Experiment [1] has as its target Mu-type opioid receptor (Cavia porcellus, UniProt P97266). Kind of experiment: Agonist activity at mu opioid receptor by guinea pig ileum assay. It is filed as functional, tissue-based. In outline:
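Myenteric plexus–longitudinal muscle from male guinea pig ileum was field-stimulated with supramaximal bipolar rectangular pulses. Agonism was read as inhibition of the electrically evoked twitch, referenced to dermorphin. IC50 came from dose-response curves over at least six experiments on fresh tissue.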

Experiment [2] addresses Opioid receptors; mu & delta (Homo sapiens) (UniProt P41143+P35372). Kind of experiment: Selectivity for delta opioid receptor over mu opioid receptor. It is filed as protein assay. In a few lines:
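Non-specific binding was set with 2 μM unlabeled peptide. Five to eight peptide doses were run in duplicate, with independent repeats on different preparations. Samples were filtered on 0.1% polyethylenimine-soaked glass fiber filters and washed thrice with ice-cold buffered BSA. Ki was derived by Cheng–Prusoff.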

Experiment [3] has as its target Delta-type opioid receptor (Mus musculus) (UniProt P32300). Briefly: (§1) Agonist activity at delta opioid receptor by mouse vas deferens assay. The experiment is classed as functional, tissue-based. In outline: (§2)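 Isolated mouse vas deferens was field-stimulated with supramaximal bipolar rectangular pulses. Agonism was read as inhibition of the electrically evoked twitch, referenced to deltorphin C. IC50 came from dose-response curves over at least six experiments on fresh tissue.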

Experiment [4] deals with Delta-type opioid receptor (Mus musculus, UniProt P32300). Described as §1. It is filed as functional, tissue-based. In a few lines:
as §2

In experiment [5] the target is Delta-type opioid receptor (Mus musculus) (UniProt P32300). Kind of experiment: Activity at delta opioid receptor by mouse vas deferens assay. Conditions: filed as partial agonist. The experiment is classed as functional, tissue-based. In a few lines:
as §2

Square brackets hold non-standard residues; d marks the D form. Peptide text beside a SMILES is read from it. * marks the point of attachment. Dmt = Cc1cc(O)cc(C)c1C[C@H](N)C(=O)O; Tic = O=C(O)[C@@H]1Cc2ccccc2CN1; NHBn = c1ccc(CN*)cc1; NHPh = c1ccc(N*)cc1

What is called IC50 is the concentration needed to halve the response being measured. A lower IC50 goes with higher potency.

Sequence of Delta-type opioid receptor (P32300 whole entry): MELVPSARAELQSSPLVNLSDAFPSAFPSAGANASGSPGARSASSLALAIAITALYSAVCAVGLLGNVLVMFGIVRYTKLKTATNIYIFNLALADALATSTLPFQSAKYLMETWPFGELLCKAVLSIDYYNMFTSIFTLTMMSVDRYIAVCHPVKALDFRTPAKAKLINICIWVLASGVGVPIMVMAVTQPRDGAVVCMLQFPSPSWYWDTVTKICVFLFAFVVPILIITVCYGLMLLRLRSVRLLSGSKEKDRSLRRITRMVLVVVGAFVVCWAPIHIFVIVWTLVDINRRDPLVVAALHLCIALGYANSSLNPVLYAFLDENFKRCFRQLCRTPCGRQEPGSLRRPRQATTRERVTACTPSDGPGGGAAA
Sequence of Delta-type opioid receptor (Mus musculus) (P32300 whole entry): as above
Sequence of Mu-type opioid receptor (P97266 whole entry): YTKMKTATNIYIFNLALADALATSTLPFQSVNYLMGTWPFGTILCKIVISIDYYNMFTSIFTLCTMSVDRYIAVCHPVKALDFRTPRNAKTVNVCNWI
Sequence of Opioid receptors; mu & delta (Homo sapiens) (P35372 whole entry, looked up): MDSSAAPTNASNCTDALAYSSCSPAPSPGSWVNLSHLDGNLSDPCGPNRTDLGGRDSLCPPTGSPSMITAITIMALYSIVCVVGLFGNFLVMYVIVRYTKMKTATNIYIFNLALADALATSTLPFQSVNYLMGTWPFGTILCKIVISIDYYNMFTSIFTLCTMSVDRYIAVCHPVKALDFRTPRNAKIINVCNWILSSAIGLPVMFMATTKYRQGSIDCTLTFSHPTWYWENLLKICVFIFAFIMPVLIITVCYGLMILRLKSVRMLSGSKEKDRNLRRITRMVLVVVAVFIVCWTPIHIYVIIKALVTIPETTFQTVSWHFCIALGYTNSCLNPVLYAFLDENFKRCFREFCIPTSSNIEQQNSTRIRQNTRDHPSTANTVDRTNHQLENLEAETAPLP
Sequence of Opioid receptors; mu & delta (Homo sapiens) (P41143 whole entry, looked up): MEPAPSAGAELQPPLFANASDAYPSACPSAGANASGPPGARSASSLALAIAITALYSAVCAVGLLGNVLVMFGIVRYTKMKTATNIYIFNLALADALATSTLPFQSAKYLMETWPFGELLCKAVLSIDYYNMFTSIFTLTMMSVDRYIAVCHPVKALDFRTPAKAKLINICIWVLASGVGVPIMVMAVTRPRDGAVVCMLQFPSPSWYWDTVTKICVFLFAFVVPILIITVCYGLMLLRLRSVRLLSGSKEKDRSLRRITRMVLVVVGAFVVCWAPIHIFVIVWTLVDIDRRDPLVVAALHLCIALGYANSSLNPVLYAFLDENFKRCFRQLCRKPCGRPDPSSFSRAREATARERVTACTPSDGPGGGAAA

In the case of `Cc1cc(O)cc(C)c1C[C@H](N)C(=O)N1Cc2ccccc2C[C@H]1C(=O)NCC(=O)NCc1ccccc1` (H-[Dmt]-[Tic]-Gly-NHBn), in experiment [1], the IC50 was 2.69 nM. In addition, the Selectivity ratio in experiment [2] turned out to be 5.3.

As for `Cc1cc(O)cc(C)c1C[C@H](N)C(=O)N[C@H]1Cc2ccccc2CN(CC(=O)Nc2ccccc2)C1=O`, the IC50 in experiment [1] is 95 nM; in experiment [4], 650 nM. This compound also came in with a %max in experiment [3] of 40%. Also, the Activity result in experiment [5] is “Partial agonist”.

Take `Cc1cc(O)cc(C)c1C[C@H](N)C(=O)N1Cc2ccccc2C[C@H]1C(=O)NCC(=O)Nc1ccccc1` (H-[Dmt]-[Tic]-Gly-NHPh): the 50% inhibitory concentration (IC50) worked out at 2.57 nM in experiment [1] and 3.02 nM in experiment [4]. In experiment [2], the Selectivity ratio turned out to be 3.6.

Consider `Cc1cc(O)cc(C)c1C[C@H](N)C(=O)N[C@H]1Cc2ccccc2CN(CC(=O)NCc2ccccc2)C1=O`, for which the IC50 in experiment [1] amounted to 51 nM; in experiment [4], 830 nM.

`Cc1cc(O)cc(C)c1C[C@H](N)C(=O)N[C@H]1Cc2ccccc2CN(Cc2nc3ccccc3[nH]2)C1=O`: the 50% inhibitory concentration (IC50) in experiment [1] was 231 nM; in experiment [4], 2700 nM. The compound also registered a %max in experiment [3] of 40%. The Activity entry in experiment [5] is “Partial agonist”.

The values are drawn from ChEMBL document CHEMBL1138032, “New 2',6'-dimethyl-L-tyrosine (Dmt) opioid peptidomimetics based on the Aba-Gly scaffold. Development of unique mu-opioid receptor ligands” (J Med Chem, 2006).
